Reference: ChEMBL document CHEMBL3612055, “Design, synthesis and biological evaluation of 1,3-diphenyl-1H-pyrazole derivatives containing benzimidazole skeleton as potential anticancer and apoptosis inducing agents” (Eur J Med Chem, 2015)
Active and inactive are the calls of the source. The calls are words filed in the database; no cut-off is given here.

How the values were obtained:
A549 = assay: Anticancer activity against human A549 cells assessed as reduction in cell growth incubated for 48 hrs by MTT assay; type: functional, cell-based; conditions: A549, 48 h
MCF7 [1] = assay: Anticancer activity against human MCF7 cells assessed as reduction in cell growth incubated for 48 hrs by MTT assay; type: functional, cell-based; conditions: MCF7, 48 h
HeLa = assay: Anticancer activity against human HeLa cells assessed as reduction in cell growth incubated for 48 hrs by MTT assay; type: functional, cell-based
HaCaT = assay: Cytotoxic activity against human HaCaT cells assessed as reduction in cell growth incubated for 48 hrs by MTT assay; type: cell-based
MCF7 [2] = assay: Anticancer activity against human MCF7 cells assessed as reduction in cell viability at IC50 level incubated for 48 hrs; type: functional, cell-based
Outline: (§1)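 MCF-7 cells were kept in DMEM/10% FBS and used at passages 4-8. […] Detachment, shrinkage and viable cell numbers were scored under phase contrast microscopy against untreated cells.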

MCF7 [3] = assay: Induction of cell morphology changes in human MCF7 cells assessed as cell detachment at IC50 level incubated for 48 hrs by phase contrast microscopy; type: functional, cell-based; outline: as §1
MCF7 [4] = assay: Induction of cell morphology changes in human MCF7 cells assessed as cell shrinkage at IC50 level incubated for 48 hrs by phase contrast microscopy; type: functional, cell-based; outline: as §1
MCF7 [5] = assay: Inhibition of colony formation in human MCF7 cells assessed as reduction in clonogenic survival at IC50 level incubated for 24 hrs followed medium replacement with fresh medium and further incubation for 14 days; type: functional
MCF7 [6] = assay: Inhibition of cell migration of human MCF7 cells at IC50 level incubated for 24 to 72 hrs by phase contrast microscopy based wound healing assay; type: functional
Outline: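 Confluent MCF-7 monolayers (5×10^5 cells/well, 24 h) were scratched with a pipette tip and washed with PBS pH 7.4. Medium with IC50 concentrations was then added. Cells entering the wound were photographed by phase contrast at 0, 24, 48 and 72 h, in ≥3 random fields per well.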

MCF7 [7] = assay: Increase in E-cadherin mRNA expression in human MCF7 cells at IC50 level incubated for 24 hrs by RT-PCR method; type: functional
Outline: (§2)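 Total RNA was Trizol-extracted and 1 µg reverse-transcribed with random primers. Real-time PCR ran 95 °C 3 min, then 40 cycles of 95 °C 1 s / 60 °C 20 s. Fold change came from comparative CT, normalised to β-actin. Reactions ran in triplicate, across three experiments.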

MCF7 [8] = assay: Increase in beta-catenin mRNA expression in human MCF7 cells at IC50 level incubated for 24 hrs by RT-PCR method; type: functional; outline: as §2
MCF7 [9] = assay: Induction of cell cycle arrest in human MCF7 cells assessed as accumulation at G1 phase at IC50 level incubated for 24 hrs by propidium iodide staining based flow cytometry (reference value: 72.3%); type: functional
Outline: (§3)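 Floating and adherent cells were fixed in 70% ethanol at 4 °C and rehydrated. They were stained 15 min with PI/Triton X-100/RNase A. 10000 events were acquired by flow cytometry. G0/G1, S and G2/M percentages were gated in FlowJo.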

MCF7 [10] = assay: Induction of cell cycle arrest in human MCF7 cells assessed as reduction in accumulation at S phase at IC50 level incubated for 24 hrs by propidium iodide staining based flow cytometry; type: functional; outline: as §3
MCF7 [11] = assay: Induction of cell cycle arrest in human MCF7 cells assessed as reduction in accumulation at G2/M phase at IC50 level incubated for 24 hrs by propidium iodide staining based flow cytometry; type: functional; outline: as §3
MCF7 [12] = assay: Reduction in cyclin D1 mRNA expression in human MCF7 cells at IC50 level incubated for 24 hrs by RT-PCR method; type: functional, cell-based; outline: as §2
MCF7 [13] = assay: Increase in cyclin B1 mRNA expression in human MCF7 cells at IC50 level incubated for 24 hrs by RT-PCR method; type: functional; outline: as §2
MCF7 [14] = assay: Effect on CDK1 cyclin D1 mRNA expression in human MCF7 cells at IC50 level incubated for 24 hrs by RT-PCR method; type: functional, cell-based; outline: as §2
MCF7 [15] = assay: Induction of apoptosis in human MCF7 cells assessed as chromatin condensation at IC50 level incubated for 24 hrs by Hoechst […] staining based fluorescence microscopy; type: functional
Outline: (§4)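 They were fixed in 4% paraformaldehyde and stained with Hoechst […] (5 µg/mL, 30 min, room temperature). Nuclei in random fields were imaged by fluorescence microscopy (ex 350 / em 460 nm). Apoptotic fraction is mean ± SD of three independent experiments; DMSO control.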

MCF7 [16] = assay: Induction of apoptosis in human MCF7 cells assessed as nuclear fragmentation at IC50 level incubated for 24 hrs by Hoechst […] staining based fluorescence microscopy; type: functional; outline: as §4
MCF7 [17] = assay: Induction of apoptosis in human MCF7 cells assessed as DNA fragmentation at IC50 level incubated for 24 hrs by ethidium bromide staining based agarose gel electrophoresis method; type: functional, cell-based
Outline: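 Pellets were lysed in SDS/EDTA/Tris pH 8.0 buffer with RNase A (37 °C, 90 min), then proteinase K (50 °C, 1 h). DNA was precipitated with ammonium acetate/ethanol. It was run on 1.5% agarose in TBE and stained with ethidium bromide, against control cells.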

MCF7 [18] = assay: Reduction in mitochondrial membrane potential in human MCF7 cells at IC50 level incubated for 24 hrs by rhodamine 123 staining based fluorescence microscopy; type: functional
Outline: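 Harvested cells were loaded with rhodamine 123 (5 µg/mL), washed and incubated 30 min at room temperature. They were analysed by flow cytometry and fluorescence microscopy, and fluorescence loss was quantified by spectrofluorometry vs untreated cells.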

MCF7 [19] = assay: Induction of ROS generation in human MCF7 cells at IC50 level incubated for 24 hrs by carboxy-DCFDA staining based fluorescence microscopy; type: functional
Outline: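 Carboxy-DCFDA (10 µM) was added for 30 min at room temperature in the dark. Cells were washed and resuspended at 5×10^4 cells/mL. Fluorescence was read by spectrofluorometry at ex 488 / em 525 nm, with fluorescence microscopy images also taken.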

MCF7 [20] = assay: Induction of apoptosis in human MCF7 cells assessed as increase in Bax mRNA expression at IC50 level incubated for 24 hrs by RT-PCR method; type: functional, cell-based; outline: as §2
MCF7 [21] = assay: Induction of apoptosis in human MCF7 cells assessed as reduction in Bcl2 mRNA expression at IC50 level incubated for 24 hrs by RT-PCR method; type: functional, cell-based; outline: as §2
MCF7 [22] = assay: Induction of apoptosis in human MCF7 cells assessed as increase in caspase-3 mRNA expression at IC50 level incubated for 24 hrs by RT-PCR method; type: functional, cell-based; outline: as §2
MCF7 [23] = assay: Induction of apoptosis in human MCF7 cells assessed as increase in caspase-7 mRNA expression at IC50 level incubated for 24 hrs by RT-PCR method; type: functional, cell-based; outline: as §2

SMILES | IC50 (A549) [nM] | IC50 (MCF7 [1]) [nM] | IC50 (HeLa) [nM] | IC50 (HaCaT) [nM] | Activity (MCF7 [2]) | Activity (MCF7 [3]) | Activity (MCF7 [4]) | inhibition (INH) (MCF7 [5]) [%] | inhibition (MCF7 [6]) | fold change (FC) (MCF7 [7]) | fold change (FC) (MCF7 [8]) | Activity (MCF7 [9]) [%] | Activity (MCF7 [10]) | Activity (MCF7 [11]) | inhibition (MCF7 [12]) | fold change (FC) (MCF7 [13]) | Activity (MCF7 [14]) | Activity (MCF7 [17]) | inhibition (INH) (MCF7 [18]) [%] | fold change (FC) (MCF7 [19]) | also measured
Clc1ccc(-c2nn(-c3ccccc3)cc2-c2nc3cc(Cl)ccc3[nH]2)cc1 | 1340 | 1170 | 1630 | > 50000 | Active | Active | Active | 50 | Active | 1.6 | 1.4 | 81.3 | Active | Active | Active | 1.1 | inactive | Active | 44 | 2 | Activity (MCF7 [15]): 32%; Activity (MCF7 [16]): 32%; Activity (MCF7 [20]): Active; Activity (MCF7 [21]): Active; Activity (MCF7 [22]): Active; Activity (MCF7 [23]): Active
Brc1ccc2[nH]c(-c3cn(-c4ccccc4)nc3-c3ccccc3)nc2c1 | 1810 | 830 | 1760 | > 50000 | Active | Active | Active | 50 | Active | 2.2 | 1.4 | 85.2 | Active | Active | Active | 1.1 | inactive | Active | 62 | 2 | Activity (MCF7 [20]): Active; Activity (MCF7 [21]): Active; Activity (MCF7 [22]): Active; Activity (MCF7 [23]): Active
Fc1ccc(-c2nn(-c3ccccc3)cc2-c2nc3cc(F)ccc3[nH]2)cc1 | 1130 | 950 | 1570 | > 50000 | Active | Active | Active | 50 | Active | 1.6 | 1.4 | 84.7 | Active | Active | Active | 1.1 | inactive | Active | 44 | 2 | Activity (MCF7 [15]): 26%; Activity (MCF7 [16]): 26%; Activity (MCF7 [20]): Active; Activity (MCF7 [21]): Active; Activity (MCF7 [22]): Active; Activity (MCF7 [23]): Active
